Measured values collected from several papers.
Lines come from different studies, so protocols differ.
BCHE: Cholinesterase (BCHE, Equus caballus, UniProt P81908)
SLC6A4: Sodium-dependent serotonin transporter (SLC6A4, Homo sapiens, UniProt P31645)

| SMILES | target | observed | action | method | setting | IC50 [µM] |
| --- | --- | --- | --- | --- | --- | --- |
| O=C(CNC(=S)NN=Cc1ccc([N+](=O)[O-])cc1)c1ccc(Cl)cc1 | BCHE | enzyme activity | inhibitor | Ellman | – | 425 |
| CCn1cnc2c(Nc3cccc(Cl)c3)nc(N[C@@H]3CCCC[C@@H]3N)nc21 | Ribosomal protein S6 kinase alpha-3, N-terminal kinase domain (RPS6KA3, Homo sapiens, UniProt P51812) | enzyme activity | inhibitor | FP | – | 1 |
| CCOc1ccc(C=NNC(=S)NCC(=O)c2ccc(Cl)cc2)cc1 | BCHE | enzyme activity | inhibitor | Ellman | – | 334 |
| CC=C1[C@H]2C=C(C)C[C@]1(N)c1cc(OC)c(=O)[nH]c1C2 | BCHE | enzyme activity | inhibitor | Ellman | – | 599 |
| NC(=O)N1C[C@@H](CCN2CC=C(c3c[nH]c4cc(Cl)ccc34)CC2)c2ccccc21 | SLC6A4 | ligand displacement | – | radioligand | cell membranes | 0.169 |
| C[C@@H](O)[C@@H]1NC(=O)[C@H](CCCCN)NC(=O)[C@@H](Cc2c[nH]c3ccccc23)NC(=O)[C@H](Cc2ccc(O)cc2)NC(=O)[C@@H](NC(=O)[C@@H](Cc2ccccc2)NC(=O)CCC(C(=O)O)N2CCN(C(CCC(=O)O)C(=O)O)CCN(C(CCC(=O)O)C(=O)O)CC2)CSSC[C@@H](C(=O)N[C@H](CO)[C@@H](C)O)NC1=O (some centres unmarked) | Somatostatin receptor type 2 (Rattus norvegicus, UniProt P30680) | ligand displacement | – | radioligand | – | 0.125 |
| CC=C1[C@H]2C=C(C)C[C@]1(N)c1cc(OCCC)c(=O)[nH]c1C2 | BCHE | enzyme activity | inhibitor | Ellman | – | 87.3 |
| C#CCN(C)c1nc(NCCCC2CCN(Cc3ccccc3)CC2)c(C#N)cc1C#N | BCHE | enzyme activity | inhibitor | Ellman | – | 1.19 |
| CC=C1[C@H]2C=C(C)C[C@]1(N)c1cc(OCCCC)c(=O)[nH]c1C2 | BCHE | enzyme activity | inhibitor | Ellman | – | 16.9 |
| CC(=O)N1C[C@H](CCN2CC=C(c3c[nH]c4cc(Cl)ccc34)CC2)c2ccccc21 | SLC6A4 | ligand displacement | – | radioligand | cell membranes | 0.0818 |
| CN1C[C@H](C(=O)N[C@]2(C)O[C@@]3(O)[C@@H]4CCCN4C(=O)[C@H](Cc4ccccc4)N3C2=O)C[C@@H]2c3cccc4[nH]cc(c34)C[C@H]21 | D(1A) dopamine receptor (DRD1, Homo sapiens, UniProt P21728) | ligand displacement | – | radioligand | – | 4.81 |
| O=P(O)(O)Oc1cccc(OP(=O)(O)O)c1 | Signal transducer and activator of transcription 5A, SH2 (Homo sapiens, UniProt P42229) | ligand displacement | – | FP | – | 50 |
| CC=C1[C@H]2C=C(C)C[C@]1(N)c1cc(N)c(=O)[nH]c1C2 | BCHE | enzyme activity | inhibitor | Ellman | – | 525 |
| NC(N)=S | Urease (Canavalia ensiformis, UniProt P07374) | enzyme activity | inhibitor | – | – | 8.83 |
